Each block holds one compound with its values, some of them ahead of it.
Key:
Plasmodium falciparum = test: Antimalarial activity against Plasmodium falciparum 3D7A infected in human RBC after 48 hrs by [3H]-hypoxanthine incorporation assay; type: functional
[1] = AUC (infinity) in CD1 mouse at 10.757 mg/kg administered via oral gavage by LC-MS/MS method; type: ADME, organism-based; design: dose 10.757 mg/kg, route oral, time infinity; conditions: in vivo, 10.76 mg/kg
Outline: (§1)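 Specific pathogen-free female CD1 (Hsd:ICR) mice, 8 to 10 weeks old. Each compound was given as an intravenous dose and an oral dose at the levels listed. Parameters reported: Vd, clearance, t1/2, Cmax, Tmax, AUC0-t, AUC∞ and %F.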

[2] = Tmax in CD1 mouse at 10.757 mg/kg administered via oral gavage by LC-MS/MS method; type: ADME, organism-based; conditions: in vivo
Outline: (§2)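 Specific pathogen-free female CD1 (Hsd:ICR) mice, 8–10 weeks old, housed in the institutional animal facility. Each compound was given intravenously at a low dose and orally at a higher dose. Vd, clearance, t1/2, Cmax, Tmax, AUC0-t, AUC∞ and %F were derived from plasma exposure after each route.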

[3] = Half life in CD1 mouse at 0.17 mg/kg, iv as bolus dose by LC-MS/MS method; type: ADME, organism-based; conditions: in vivo; outline: as §1
[4] = Oral bioavailability in CD1 mouse at 10.757 mg/kg administered via gavage by LC-MS/MS method; type: ADME, organism-based; conditions: in vivo; outline: as §1
Plasmodium yoelii = test: Schizontocidal activity against Plasmodium yoelii infected in CD1 mouse administered via oral gavage as qd for 4 days starting 1 hr post infection by YOYO-1 dye-based flow cytometric method; type: functional
Outline: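 Blood schizontocidal activity was tested in a modified 4-day suppressive test in mice infected with P. yoelii. Four oral doses were given by gavage over four days.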

[5] = AUC (0 to t) in CD1 mouse at 10.757 mg/kg administered via oral gavage by LC-MS/MS method; type: ADME, organism-based; conditions: in vivo; outline: as §1
[6] = Cmax in CD1 mouse at 10.757 mg/kg administered via oral gavage by LC-MS/MS method; type: ADME, organism-based; design: dose 10.757 mg/kg, route oral; conditions: in vivo, 10.76 mg/kg; outline: as §1
serum albumin = serum albumin (Homo sapiens, UniProt P02768); test: Binding affinity to human serum albumin by HPLC method; type: ADME; conditions: read-out: PB (converted)
serum albumin, sequence (P02768 whole entry): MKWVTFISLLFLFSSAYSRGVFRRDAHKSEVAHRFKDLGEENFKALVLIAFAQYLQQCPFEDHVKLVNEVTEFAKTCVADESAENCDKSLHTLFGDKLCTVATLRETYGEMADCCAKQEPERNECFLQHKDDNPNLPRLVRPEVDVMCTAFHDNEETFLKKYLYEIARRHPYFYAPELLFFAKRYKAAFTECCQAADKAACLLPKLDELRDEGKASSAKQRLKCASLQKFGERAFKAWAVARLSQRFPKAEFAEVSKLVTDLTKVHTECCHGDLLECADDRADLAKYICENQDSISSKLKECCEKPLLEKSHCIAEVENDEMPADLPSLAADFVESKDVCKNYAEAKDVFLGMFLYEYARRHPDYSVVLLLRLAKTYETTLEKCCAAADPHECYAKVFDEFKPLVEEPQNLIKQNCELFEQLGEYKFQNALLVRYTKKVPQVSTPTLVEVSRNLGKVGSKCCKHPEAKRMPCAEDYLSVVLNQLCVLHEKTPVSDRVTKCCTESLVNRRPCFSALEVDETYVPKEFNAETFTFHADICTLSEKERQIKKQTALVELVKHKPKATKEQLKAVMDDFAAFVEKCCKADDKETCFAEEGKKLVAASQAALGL

[7] = Clearance in CD1 mouse at 0.17 mg/kg, iv as bolus dose by LC-MS/MS method; type: ADME, organism-based; conditions: in vivo; outline: as §1
[8] = Volume of distribution in CD1 mouse at 0.17 mg/kg, iv as bolus dose by LC-MS/MS method; type: ADME, organism-based; conditions: in vivo; outline: as §2
[9] = Clearance in CD1 mouse at 0.195 mg/kg, iv as bolus dose by LC-MS/MS method; type: ADME, organism-based; conditions: in vivo; outline: as §1
[10] = Half life in CD1 mouse at 0.195 mg/kg, iv as bolus dose by LC-MS/MS method; type: ADME, organism-based; conditions: in vivo; outline: as §1
[11] = AUC (0 to t) in CD1 mouse at 9.354 mg/kg administered via oral gavage by LC-MS/MS method; type: ADME, organism-based; conditions: in vivo; outline: as §1
[12] = Tmax in CD1 mouse at 9.354 mg/kg administered via oral gavage by LC-MS/MS method; type: ADME, organism-based; conditions: in vivo; outline: as §2
[13] = Cmax in CD1 mouse at 9.354 mg/kg administered via oral gavage by LC-MS/MS method; type: ADME, organism-based; design: dose 9.354 mg/kg, route oral; conditions: in vivo; outline: as §1
[14] = Oral bioavailability in CD1 mouse at 9.354 mg/kg administered via gavage by LC-MS/MS method; type: ADME, organism-based; conditions: in vivo; outline: as §2
[15] = AUC (infinity) in CD1 mouse at 9.354 mg/kg administered via oral gavage by LC-MS/MS method; type: ADME, organism-based; design: dose 9.354 mg/kg, route oral, time infinity; conditions: in vivo; outline: as §1
[16] = Volume of distribution in CD1 mouse at 0.195 mg/kg, iv as bolus dose by LC-MS/MS method; type: ADME, organism-based; conditions: in vivo; outline: as §2
[17] = Half life in CD1 mouse at 0.192 mg/kg, iv as bolus dose by LC-MS/MS method; type: ADME, organism-based; conditions: in vivo; outline: as §1
[18] = Cmax in CD1 mouse at 10.36 mg/kg administered via oral gavage by LC-MS/MS method; type: ADME, organism-based; design: dose 10.36 mg/kg, route oral; conditions: in vivo; outline: as §1
[19] = Tmax in CD1 mouse at 10.36 mg/kg administered via oral gavage by LC-MS/MS method; type: ADME, organism-based; conditions: in vivo; outline: as §2
[20] = AUC (infinity) in CD1 mouse at 10.36 mg/kg administered via oral gavage by LC-MS/MS method; type: ADME, organism-based; design: dose 10.36 mg/kg, route oral, time infinity; conditions: in vivo; outline: as §1
[21] = Volume of distribution in CD1 mouse at 0.192 mg/kg, iv as bolus dose by LC-MS/MS method; type: ADME, organism-based; conditions: in vivo; outline: as §2
[22] = Clearance in CD1 mouse at 0.192 mg/kg, iv as bolus dose by LC-MS/MS method; type: ADME, organism-based; conditions: in vivo; outline: as §1
[23] = AUC (0 to t) in CD1 mouse at 10.36 mg/kg administered via oral gavage by LC-MS/MS method; type: ADME, organism-based; conditions: in vivo; outline: as §1
[24] = Oral bioavailability in CD1 mouse at 10.36 mg/kg administered via gavage by LC-MS/MS method; type: ADME, organism-based; conditions: in vivo; outline: as §1

SMILES: Cc1[nH]c(C)c(-c2ccc(OCc3cc(C(F)(F)F)cc(C(F)(F)F)c3)nc2)c(=O)c1Br
IC50 (Plasmodium falciparum): 33 nM

SMILES: Cc1[nH]c(C)c(-c2ccc(-c3ccc(OC(F)(F)F)cc3)nc2)c(=O)c1Cl
AUC(0-inf) [1]: 187 µg·h/mL
Tmax [2]: 10 h
half-life [3]: 18.7 h
bioavailability [4]: 54.9%
ED50 (Plasmodium yoelii): 0.15 mg/kg
AUC(0-t) [5]: 167 µg·h/mL
Cmax [6]: 2290 ng/mL
fraction unbound (serum albumin): 0.04
clearance [7]: 0.53 mL/min/kg
IC50 (Plasmodium falciparum): 20 nM
Vd [8]: 0.85 L/kg

SMILES: Cc1[nH]c(C)c(-c2ccc(-c3cccc(CO)c3)nc2)c(=O)c1Br
IC50 (Plasmodium falciparum): 324 nM

SMILES: Cc1[nH]c(C)c(-c2ccc(C#Cc3ccc(C(F)(F)F)cc3)nc2)c(=O)c1Br
IC50 (Plasmodium falciparum): 58 nM

SMILES: Cc1[nH]c(C)c(-c2ccc(-c3ccc(C#N)cc3)nc2)c(=O)c1Br
IC50 (Plasmodium falciparum): 329 nM

SMILES: Cc1[nH]c(CO)c(-c2ccc(-c3ccc(C(F)(F)F)cc3F)nc2)c(=O)c1Cl
ED50 (Plasmodium yoelii): 0.2 mg/kg
fraction unbound (serum albumin): 0.06
IC50 (Plasmodium falciparum): 5 nM

SMILES: Cc1[nH]c(C)c(-c2ccc(-c3cccc(C(F)(F)F)c3)nc2)c(=O)c1Cl
clearance [9]: 1.52 mL/min/kg
half-life [10]: 5.13 h
AUC(0-t) [11]: 39.5 µg·h/mL
Tmax [12]: 3 h
Cmax [13]: 2470 ng/mL
ED50 (Plasmodium yoelii): 1.2 mg/kg
fraction unbound (serum albumin): 0.05
bioavailability [14]: 38.7%
IC50 (Plasmodium falciparum): 40 nM
AUC(0-inf) [15]: 39.5 µg·h/mL
Vd [16]: 0.68 L/kg

SMILES: Cc1[nH]c(CO)c(-c2ccc(Oc3ccc(OC(F)(F)F)cc3)cc2)c(=O)c1Cl
IC50 (Plasmodium falciparum): 5 nM

SMILES: Cc1[nH]c(C)c(-c2ccc(CCc3cccc(C(F)(F)F)c3)nc2)c(=O)c1Cl
IC50 (Plasmodium falciparum): 7 nM

SMILES: Cc1[nH]c(C)c(-c2ccc(-c3ccc(OC(F)(F)F)cc3)nc2)c(=O)c1Br
half-life [17]: 14.6 h
Cmax [18]: 4100 ng/mL
Tmax [19]: 10 h
AUC(0-inf) [20]: 118 µg·h/mL
fraction unbound (serum albumin): 0.04
Vd [21]: 0.91 L/kg
IC50 (Plasmodium falciparum): 20 nM
clearance [22]: 0.72 mL/min/kg
AUC(0-t) [23]: 109 µg·h/mL
bioavailability [24]: 49.1%

SMILES: Cc1[nH]c(C)c(-c2ccc(-c3ccc(Cl)cc3)nc2)c(=O)c1Br
IC50 (Plasmodium falciparum): 110 nM

Second part, the compound after the results:

IC50 (Plasmodium falciparum): 4 nM
SMILES: Cc1[nH]c(C)c(-c2ccc(OCc3cccc(C(F)(F)F)c3)nc2)c(=O)c1Br

IC50 (Plasmodium falciparum): 33 nM
SMILES: Cc1[nH]c(C)c(-c2ccc(OCc3ccc(F)cc3)nc2)c(=O)c1Cl

IC50 (Plasmodium falciparum): 5 nM
SMILES: Cc1[nH]c(C)c(-c2ccc(OCc3cccc(C(F)(F)F)c3)nc2)c(=O)c1Cl

IC50 (Plasmodium falciparum): 10 nM
SMILES: Cc1[nH]c(C)c(-c2ccc(OCc3ccccc3C(F)(F)F)nc2)c(=O)c1Cl

IC50 (Plasmodium falciparum): 29 nM
SMILES: Cc1[nH]c(C)c(-c2ccc(OCc3cc(C(F)(F)F)cc(C(F)(F)F)c3)nc2)c(=O)c1Cl

IC50 (Plasmodium falciparum): 82 nM
SMILES: Cc1[nH]c(C)c(-c2ccc(-c3ccc(F)cc3)nc2)c(=O)c1Cl

IC50 (Plasmodium falciparum): 10 nM
SMILES: Cc1[nH]c(C)c(-c2ccc(OCc3ccc(F)cc3)nc2)c(=O)c1Br

IC50 (Plasmodium falciparum): 40 nM
SMILES: Cc1[nH]c(C)c(-c2ccc(OCc3cc(F)cc(F)c3)nc2)c(=O)c1Br

IC50 (Plasmodium falciparum): 26 nM
SMILES: Cc1[nH]c(C)c(-c2ccc(-c3ccccc3Cl)nc2)c(=O)c1Cl

IC50 (Plasmodium falciparum): 49 nM
SMILES: Cc1[nH]c(C)c(-c2ccc(-c3ccccc3F)nc2)c(=O)c1Cl

From ChEMBL document CHEMBL4043297, “Synthesis and Structure-Activity Relationships of the Novel Antimalarials 5-Pyridinyl-4(1 H)-Pyridones” (J Med Chem, 2018)
